Results from PMC5111764 (Journal of Clinical Pharmacology, 2016).
Where two headings read alike, the source gives them in different places.

Columns and labels:
active GLP-1 = test: Study 2: weighted average augmentation; format: in vivo, human; details: healthy subjects (abstract)
Summary of the method: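 Once-weekly oral dosing ran days 1, 8 and 15 against placebo. On day 15, standard meals were given at 4 and 10 h post-dose, with the 4-h sample drawn before the meal. Plasma active GLP-1 (7-36 and 7-37 amides) was measured by electrochemiluminescent immunoassay. Capture was with an antibody to amino acid 7, and detection with antibodies to the C-terminal residues 36/37. WAA was taken through 2 h after each meal and analysed by ANOVA versus placebo.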

[1] = Study 1 panel C: effect of a high-fat breakfast on single-dose pharmacokinetics; format: in vivo, human; details: single dose 10 mg
Summary of the method: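 Panel C had 8 subjects, 6 on 10 mg test compound and 2 on placebo, in a 2-period fixed sequence. Dosing was fasted in period 1 and after a standard high-fat breakfast (55.6 g fat, 55 g carbohydrate, 31.1 g protein) in period 2. Washout was at least 2 weeks. Plasma was assayed by LC/MS/MS (LLOQ 1.0 ng/mL). Log-transformed parameters were compared fed/fasted as GMR with 90% CI.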

plasma DPP-4 activity [2] = target: T1, plasma DPP-4 activity (Homo sapiens, UniProt P27487); test: Study 1: inhibition of plasma DPP-4 activity after single doses; format: in vivo
Summary of the method: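 Healthy subjects got single oral doses of 0.5–400 mg or placebo. Blood went into EDTA tubes and was spun at 1700g for 10 min at 4°C, then stored at –20°C or below. Plasma was incubated with glycyl-prolyl-paranitroanilide, and absorbance increase at 390 nm was read from 4 to 14 min (LOQ 0.6 mOD/min). Inhibition is the % change from the period-1 predose baseline. The 168-h values came from a linear mixed-effects model (treatment fixed, subject random).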

[3] = rats and dogs; cited from earlier work
plasma DPP-4 activity [4] = details: lean mice, 0.3 mg/kg dose; cited from earlier work
[5] = ref unpublished data; cited from earlier work
[6] = format: in vivo; details: male, human, plasma, po
Summary of the method: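 In an alternating-panel design (panels A and B), each panel had 6 active and 2 placebo subjects. Single oral doses of 0.5–400 mg were given after an overnight fast, with at least 2 weeks of washout. Blood went into K2EDTA and was spun at 1000–1300g, 4–10°C, for 10 min, then stored at –20°C. Plasma was extracted liquid-liquid with a stable-isotope internal standard and assayed by LC/MS/MS with turbo ionspray (range 1.0–1000 ng/mL). Parameters came from individual concentration-time curves at actual sampling times.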

[7] = ref unpublished data; cited from earlier work; remark: listed apart in the source
[8] = PK/QTc relationship: linear mixed-effects model of QTcF vs plasma concentration; format: in vivo, human; details: Cmax of 10 μM
Summary of the method: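 In study 1, single rising oral doses ran from 0.5 to 400 mg under fasting. ECGs came from 5-lead cardiac telemetry and 12-lead recordings, paired with PK sampling. The averaged triplicate QTcF at each time point (dependent) was matched to plasma drug concentration (independent). These were fitted by a linear mixed-effects model with slope and intercept, and the slope was tested against zero. Prolongation was predicted from the fitted slope.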

[9] = format: in vivo, human; details: for fe, fraction of dose excreted in urine: Day 15, 168-hour collection; for half-life / CL renal: male, human, oral; for half-life: plasma; for CL renal: urine and plasma
Summary of the method: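 Serial panels got 10, 25, 50 or 100 mg orally once weekly on days 1, 8 and 15, with 6 active and 2 placebo per panel. Plasma was assayed by LC/MS/MS (LLOQ 1.0 ng/mL). Urine was fortified with 0.2% Tween 20, protein-precipitated and assayed by LC/MS/MS (range 40.0–40,000 ng/mL). Ae is the sum of concentration × volume per interval, fe is Ae/dose and CLr is Ae/AUC. Accumulation is the day 15/day 1 GMR with 90% CI from a log-transformed mixed-effects model.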

[10] = Safety and tolerability in healthy subjects; format: in vivo, human; details: single and multiple doses
Summary of the method: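 Healthy adults got single rising oral doses or 3 once-weekly oral doses, versus placebo. Physical exams, vital signs and 12-lead ECGs (QTc, PR) were done before dosing, after dosing and at the poststudy visit. So were labs (hematology, serum chemistry including transaminases, urinalysis). Glucometer readings were taken often over 24 h after each single dose or the last multiple dose. Adverse experiences were graded for intensity, duration, seriousness, outcome and drug relation.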

plasma DPP-4 activity [11] = target: T1, plasma DPP-4 activity; test: PK/PD Emax model of DPP-4 inhibition vs omarigliptin plasma concentration; format: in vivo

T1 sequence (P27487 39-766): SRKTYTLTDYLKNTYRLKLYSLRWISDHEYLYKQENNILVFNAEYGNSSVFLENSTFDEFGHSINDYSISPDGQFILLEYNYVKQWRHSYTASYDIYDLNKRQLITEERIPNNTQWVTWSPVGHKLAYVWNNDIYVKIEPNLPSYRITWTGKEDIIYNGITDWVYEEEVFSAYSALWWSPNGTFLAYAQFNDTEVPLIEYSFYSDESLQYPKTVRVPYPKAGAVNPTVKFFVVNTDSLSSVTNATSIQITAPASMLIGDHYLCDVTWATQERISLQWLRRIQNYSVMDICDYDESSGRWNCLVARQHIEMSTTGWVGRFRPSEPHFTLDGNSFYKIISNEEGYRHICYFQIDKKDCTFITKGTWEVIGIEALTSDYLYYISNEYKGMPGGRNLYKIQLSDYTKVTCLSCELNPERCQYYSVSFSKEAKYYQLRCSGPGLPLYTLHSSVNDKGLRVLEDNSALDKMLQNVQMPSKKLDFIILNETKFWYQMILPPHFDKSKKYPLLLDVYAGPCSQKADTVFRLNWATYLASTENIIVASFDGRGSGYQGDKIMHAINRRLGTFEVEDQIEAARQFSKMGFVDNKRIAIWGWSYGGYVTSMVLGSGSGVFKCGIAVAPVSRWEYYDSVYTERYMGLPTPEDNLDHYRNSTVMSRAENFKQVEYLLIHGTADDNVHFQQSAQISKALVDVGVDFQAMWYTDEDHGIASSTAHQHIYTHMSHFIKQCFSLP

## CS(=O)(=O)n1cc2c(n1)CN([C@H]1CO[C@H](c3cc(F)ccc3F)[C@@H](N)C1)C2 [omarigliptin]
Active GLP-1
  increase in weighted average postprandial active GLP-1: ~2 fold
[1]
  difference in overall absorption in the presence and absence of a high-fat breakfast: No difference
Plasma DPP-4 activity [2]; single dose 0.5 mg
  percentage inhibition of DPP-4 activity 168 hours postdose (point estimate): 32.2%
Plasma DPP-4 activity [2]; single dose 400 mg
  percentage inhibition of DPP-4 activity 168 hours postdose (point estimate): 96.7%
[3]
  bioavailability: nearly complete
Plasma DPP-4 activity [4]
  inhibition of plasma DPP-4 activity: ~85%
[5]
  permeability: high
[6]
  Tmax: 0.75 to 4 h
[6]; 0.5 mg
  Cmax: 6.5 nM
  Tmax: 0.75 h
[6]; 1.5 mg
  AUC(0-inf): 1.7 µM·h
  Cmax: 20.7 nM
  Tmax: 1 h
[6]; 5 mg
  AUC(0-inf): 5.3 µM·h
  Cmax: 88.2 nM
  Tmax: 2 h
[6]; 12.5 mg
  AUC(0-inf): 12 µM·h
  Cmax: 219 nM
  Tmax: 4 h
[6]; 25 mg
  AUC(0-inf): 22.5 µM·h
  Cmax: 484 nM
  Tmax: 0.75 h
[6]; 50 mg
  AUC(0-inf): 41.6 µM·h
  Cmax: 904 nM
  Tmax: 1.5 h
[6]; 100 mg
  AUC(0-inf): 86.9 µM·h
  Cmax: 2210 nM
  Tmax: 0.75 h
[6]; 200 mg
  AUC(0-inf): 162 µM·h
  Cmax: 3850 nM
  Tmax: 1.5 h
[6]; 400 mg
  AUC(0-inf): 335 µM·h
  Cmax: 9290 nM
  Tmax: 1 h
[7]
  solubility: high
[8]
  margin to the clinical dose of 25 mg: ~20 fold
[9]; 10 mg once weekly
  fe, fraction of dose excreted in urine: 70.1 (14.1) %
[9]; 25 mg once weekly
  fe, fraction of dose excreted in urine: 57.5 (15.7) %
[9]; 50 mg once weekly
  fe, fraction of dose excreted in urine: 73.6 (4.3) %
[9]; 100 mg once weekly
  fe, fraction of dose excreted in urine: 72.2 (7.7) %
[9]; all treatments 10 to 100 mg once weekly
  steady state achieved following the second dosing: more than 80%
[9]; 10 mg
  half-life: 83.2 h
  CL renal: 33.3 mL/min
[9]; 25 mg
  half-life: 66.7 h
  CL renal: 26.7 mL/min
[9]; 50 mg
  half-life: 48.3 h
  CL renal: 31.7 mL/min
[9]; 100 mg
  half-life: 41.7 h
  CL renal: 35 mL/min
[9]
  CL renal: 26.7 to 35 mL/min
[10]; healthy adults
  tolerability: generally well tolerated
[10]
  clinical or laboratory adverse experiences of hypoglycemia: no reports
  serious clinical or laboratory adverse experiences or discontinuation because of a clinical adverse experience: No subject
Plasma DPP-4 activity [11]; Emax model, single doses, SE 0.03
  Hill slope γ: 1.1
Plasma DPP-4 activity [11]; read-out: Emax, maximum inhibition of plasma DPP-4 activity
  Emax: 96.8%
